According to ChEMBL document CHEMBL1926614, “Substituted thiazoles V. synthesis and antitumor activity of novel thiazolo[2,3-b]quinazoline and pyrido[4,3-d]thiazolo[3,2-a]pyrimidine analogues” (2012):

Assays:
Assay type in all cases: functional
SF-295 = assay: Growth inhibition of human SF295 cells at 10 uM after 48 hrs by coulter counting; conditions: SF-295, 48 h, read-out: GI
Outline: (§1)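 Single-dose primary screen across the full NCI 60-cell-line panel. Stocks were made in DMSO and diluted in PBS to a final DMSO below 1%. Cultures at 6 × 10⁴ cells/ml were run in duplicate wells alongside PBS/DMSO vehicle controls at 37 °C in humidified 5% CO₂. Data were expressed as percent growth of treated cells.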

SNB-75 = assay: Growth inhibition of human SNB75 cells at 10 uM after 48 hrs by coulter counting; conditions: SNB-75, 48 h, read-out: GI; outline: as §1
OVCAR-4 = assay: Growth inhibition of human OVCAR4 cells at 10 uM after 48 hrs by coulter counting; conditions: OVCAR-4, 48 h, read-out: GI; outline: as §1
M14 = assay: Growth inhibition of human M14 cells at 10 uM after 48 hrs by coulter counting; conditions: M14, 48 h, read-out: GI; outline: as §1
UO-31 = assay: Growth inhibition of human UO31 cells at 10 uM after 48 hrs by coulter counting; conditions: UO-31, 48 h, read-out: GI
Outline: (§2)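 Single-dose screen in the NCI 60 human tumor cell line panel (nine subpanels). Compounds dissolved in DMSO and diluted in phosphate buffered saline, keeping final DMSO below 1%. Added in duplicate wells to cells at 6 × 10⁴ cells/ml. Controls held PBS and DMSO at matching dilutions. Incubated at 37 °C, humidified, 5% CO₂. Reported as percent growth of treated cells.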

MDA-MB-435 = assay: Growth inhibition of human MDA-MB-435 cells at 10 uM after 48 hrs by coulter counting; conditions: MDA-MB-435, 48 h, read-out: GI; outline: as §1
[1] = Growth inhibition of human NCI-322M cells at 10 uM after 48 hrs by coulter counting; conditions: read-out: GI; outline: as §1
HCT-116 = assay: Growth inhibition of human HCT116 cells at 10 uM after 48 hrs by coulter counting; conditions: HCT-116, 48 h, read-out: GI; outline: as §1
U-251 = assay: Growth inhibition of human U251 cells at 10 uM after 48 hrs by coulter counting; conditions: U-251, 48 h, read-out: GI; outline: as §2
SNB-19 = assay: Growth inhibition of human SNB19 cells at 10 uM after 48 hrs by coulter counting; conditions: SNB-19, 48 h, read-out: GI; outline: as §1
UACC-257 = assay: Growth inhibition of human UACC257 cells at 10 uM after 48 hrs by coulter counting; conditions: UACC-257, 48 h, read-out: GI; outline: as §2
HL-60(TB) = assay: Growth inhibition of human HL-60(TB) cells at 10 uM after 48 hrs by coulter counting; conditions: HL-60, 48 h, read-out: GI
Outline: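 Test compound was dissolved in DMSO and diluted in phosphate-buffered saline to a final DMSO level below 1%. Dilutions were plated in duplicate with cell culture at 6 × 10⁴ cells/ml. Vehicle controls held PBS and DMSO at matching dilutions. Incubation was at 37 °C, humidified, under 5% CO₂. Data were reported as percent growth of treated cells.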

CCRF-CEM = assay: Growth inhibition of human CCRF-CEM cells at 10 uM after 48 hrs by coulter counting; conditions: read-out: GI; outline: as §1
SK-MEL-28 = assay: Growth inhibition of human SK-MEL-28 cells at 10 uM after 48 hrs by coulter counting; conditions: SK-MEL-28, 48 h, read-out: GI; outline: as §1
CAKI-1 = assay: Growth inhibition of human Caki1 cells at 10 uM after 48 hrs by coulter counting; conditions: CAKI-1, 48 h, read-out: GI; outline: as §1
A549 = assay: Growth inhibition of human A549 cells at 10 uM after 48 hrs by coulter counting; conditions: A549, 48 h, read-out: GI; outline: as §1
LOX IMVI = assay: Growth inhibition of human LOXIMVI cells at 10 uM after 48 hrs by coulter counting; conditions: read-out: GI; outline: as §1
RPMI-8226 = assay: Growth inhibition of human RPMI8226 cells at 10 uM after 48 hrs by coulter counting; conditions: RPMI-8226, 48 h, read-out: GI; outline: as §1
HT-29 = assay: Growth inhibition of human HT-29 cells at 10 uM after 48 hrs by coulter counting; conditions: HT-29, 48 h, read-out: GI; outline: as §1
SF-268 = assay: Growth inhibition of human SF268 cells at 10 uM after 48 hrs by coulter counting; conditions: SF-268, 48 h, read-out: GI; outline: as §1
NCI-H460 = assay: Growth inhibition of human NCI-H460 cells at 10 uM after 48 hrs by coulter counting; conditions: NCI-H460, 48 h, read-out: GI; outline: as §1
NCI/ADR-RES = assay: Growth inhibition of human NCI/ADR-RES cells at 10 uM after 48 hrs by coulter counting; conditions: read-out: GI; outline: as §1
SK-MEL-2 = assay: Growth inhibition of human SK-MEL-2 cells at 10 uM after 48 hrs by coulter counting; conditions: SK-MEL-2, 48 h, read-out: GI; outline: as §1
KM12 = assay: Growth inhibition of human KM12 cells at 10 uM after 48 hrs by coulter counting; conditions: KM12, 48 h, read-out: GI; outline: as §1
IGROV-1 = assay: Growth inhibition of human IGROV1 cells at 10 uM after 48 hrs by coulter counting; conditions: IGROV-1, 48 h, read-out: GI; outline: as §1
SF-539 = assay: Growth inhibition of human SF539 cells at 10 uM after 48 hrs by coulter counting; conditions: SF-539, 48 h, read-out: GI; outline: as §1
UACC-62 = assay: Growth inhibition of human UACC62 cells at 10 uM after 48 hrs by coulter counting; conditions: UACC-62, 48 h, read-out: GI; outline: as §2
MCF7 = assay: Growth inhibition of human MCF7 cells at 10 uM after 48 hrs by coulter counting; conditions: MCF7, 48 h, read-out: GI; outline: as §1
BT-549 = assay: Growth inhibition of human BT549 cells at 10 uM after 48 hrs by coulter counting; conditions: BT-549, 48 h, read-out: GI; outline: as §1
HOP-62 = assay: Growth inhibition of human HOP62 cells at 10 uM after 48 hrs by coulter counting; conditions: HOP-62, 48 h, read-out: GI; outline: as §1
ACHN = assay: Growth inhibition of human ACHN cells at 10 uM after 48 hrs by coulter counting; conditions: read-out: GI; outline: as §1
T47D = assay: Growth inhibition of human T47D cells at 10 uM after 48 hrs by coulter counting; conditions: read-out: GI; outline: as §2
MOLT-4 = assay: Growth inhibition of human MOLT4 cells at 10 uM after 48 hrs by coulter counting; conditions: MOLT-4, 48 h, read-out: GI; outline: as §1
NCI-H23 = assay: Growth inhibition of human NCI-H23 cells at 10 uM after 48 hrs by coulter counting; conditions: NCI-H23, 48 h, read-out: GI; outline: as §1
A498 = assay: Growth inhibition of human A498 cells at 10 uM after 48 hrs by coulter counting; conditions: A498, 48 h, read-out: GI; outline: as §1
NCI-H226 = assay: Growth inhibition of human NCI-H226 cells at 10 uM after 48 hrs by coulter counting; conditions: NCI-H226, 48 h, read-out: GI; outline: as §1
SK-MEL-5 = assay: Growth inhibition of human SK-MEL-5 cells at 10 uM after 48 hrs by coulter counting; conditions: SK-MEL-5, 48 h, read-out: GI; outline: as §1
DU-145 = assay: Growth inhibition of human DU145 cells at 10 uM after 48 hrs by coulter counting; conditions: DU-145, 48 h, read-out: GI; outline: as §1
NCI-H522 = assay: Growth inhibition of human NCI-H522 cells at 10 uM after 48 hrs by coulter counting; conditions: NCI-H522, 48 h, read-out: GI; outline: as §1
K562 = assay: Growth inhibition of human K562 cells at 10 uM after 48 hrs by coulter counting; conditions: K562, 48 h, read-out: GI; outline: as §1
EKVX = assay: Growth inhibition of human EKVX cells at 10 uM after 48 hrs by coulter counting; conditions: read-out: GI; outline: as §1
HCC 2998 = assay: Growth inhibition of human HCC2998 cells at 10 uM after 48 hrs by coulter counting; conditions: HCC 2998, 48 h, read-out: GI; outline: as §1

Structure (SMILES): CC1=CSC2=NC3=C(CCC/C3=C\c3ccccc3)C(c3ccccc3)N12 (stereo not drawn)
- inhibition of growth at 10 µM (SF-295): > 10%
- inhibition of growth at 10 µM (SNB-75): 13.3%
- inhibition of growth at 10 µM (OVCAR-4): > 10%
- inhibition of growth at 10 µM (M14): > 10%
- inhibition of growth at 10 µM (UO-31): 28.8%
- inhibition of growth at 10 µM (MDA-MB-435): > 10%
- inhibition of growth at 10 µM [1]: > 10%
- inhibition of growth at 10 µM (HCT-116): > 10%
- inhibition of growth at 10 µM (U-251): > 10%
- inhibition of growth at 10 µM (SNB-19): > 10%
- inhibition of growth at 10 µM (UACC-257): > 10%
- inhibition of growth at 10 µM (HL-60(TB)): > 10%
- inhibition of growth at 10 µM (CCRF-CEM): > 10%
- inhibition of growth at 10 µM (SK-MEL-28): > 10%
- inhibition of growth at 10 µM (CAKI-1): 11.4%
- inhibition of growth at 10 µM (A549): > 10%
- inhibition of growth at 10 µM (LOX IMVI): > 10%
- inhibition of growth at 10 µM (RPMI-8226): > 10%
- inhibition of growth at 10 µM (HT-29): > 10%
- inhibition of growth at 10 µM (SF-268): > 10%
- inhibition of growth at 10 µM (NCI-H460): > 10%
- inhibition of growth at 10 µM (NCI/ADR-RES): > 10%
- inhibition of growth at 10 µM (SK-MEL-2): > 10%
- inhibition of growth at 10 µM (KM12): > 10%
- inhibition of growth at 10 µM (IGROV-1): > 10%
- inhibition of growth at 10 µM (SF-539): > 10%
- inhibition of growth at 10 µM (UACC-62): > 10%
- inhibition of growth at 10 µM (MCF7): > 10%
- inhibition of growth at 10 µM (BT-549): > 10%
- inhibition of growth at 10 µM (HOP-62): > 10%
- inhibition of growth at 10 µM (ACHN): > 10%
- inhibition of growth at 10 µM (T47D): > 10%
- inhibition of growth at 10 µM (MOLT-4): > 10%
- inhibition of growth at 10 µM (NCI-H23): > 10%
- inhibition of growth at 10 µM (A498): > 10%
- inhibition of growth at 10 µM (NCI-H226): 11.2%
- inhibition of growth at 10 µM (SK-MEL-5): > 10%
- inhibition of growth at 10 µM (DU-145): > 10%
- inhibition of growth at 10 µM (NCI-H522): > 10%
- inhibition of growth at 10 µM (K562): 13.8%
- inhibition of growth at 10 µM (EKVX): > 10%
- inhibition of growth at 10 µM (HCC 2998): > 10%

Structure (SMILES): COc1ccc(/C=C2\CCCC3=C2N=C2SC=C(C)N2C3c2ccc(OC)c(OC)c2)cc1OC (stereo not drawn)
- inhibition of growth at 10 µM (SF-295): > 10%
- inhibition of growth at 10 µM (SNB-75): > 10%
- inhibition of growth at 10 µM (OVCAR-4): > 10%
- inhibition of growth at 10 µM (M14): > 10%
- inhibition of growth at 10 µM (UO-31): > 10%
- inhibition of growth at 10 µM (MDA-MB-435): > 10%
- inhibition of growth at 10 µM [1]: > 10%
- inhibition of growth at 10 µM (HCT-116): > 10%
- inhibition of growth at 10 µM (U-251): > 10%
- inhibition of growth at 10 µM (SNB-19): > 10%
- inhibition of growth at 10 µM (UACC-257): > 10%
- inhibition of growth at 10 µM (HL-60(TB)): > 10%
- inhibition of growth at 10 µM (CCRF-CEM): > 10%
- inhibition of growth at 10 µM (SK-MEL-28): > 10%
- inhibition of growth at 10 µM (CAKI-1): > 10%
- inhibition of growth at 10 µM (A549): > 10%
- inhibition of growth at 10 µM (LOX IMVI): > 10%
- inhibition of growth at 10 µM (RPMI-8226): > 10%
- inhibition of growth at 10 µM (HT-29): > 10%
- inhibition of growth at 10 µM (SF-268): > 10%
- inhibition of growth at 10 µM (NCI-H460): > 10%
- inhibition of growth at 10 µM (NCI/ADR-RES): > 10%
- inhibition of growth at 10 µM (SK-MEL-2): > 10%
- inhibition of growth at 10 µM (KM12): > 10%
- inhibition of growth at 10 µM (IGROV-1): > 10%
- inhibition of growth at 10 µM (SF-539): > 10%
- inhibition of growth at 10 µM (UACC-62): > 10%
- inhibition of growth at 10 µM (MCF7): > 10%
- inhibition of growth at 10 µM (BT-549): > 10%
- inhibition of growth at 10 µM (ACHN): > 10%
- inhibition of growth at 10 µM (T47D): > 10%
- inhibition of growth at 10 µM (MOLT-4): > 10%
- inhibition of growth at 10 µM (NCI-H23): > 10%
- inhibition of growth at 10 µM (A498): > 10%
- inhibition of growth at 10 µM (NCI-H226): 10.5%
- inhibition of growth at 10 µM (SK-MEL-5): > 10%
- inhibition of growth at 10 µM (DU-145): > 10%
- inhibition of growth at 10 µM (NCI-H522): > 10%
- inhibition of growth at 10 µM (K562): > 10%
- inhibition of growth at 10 µM (EKVX): 11.4%
- inhibition of growth at 10 µM (HCC 2998): > 10%
